DDE Tn7 FP inh: DD(E)-Tn7 binding inhibition, primary FP screen; 370,000 compounds, 0.13% hits; P02675; inhibition, % at 8.3 µM; FP displacement of FITC-Tn7 peptide from fibrin DD(E); 0% = median of compound wells per plate;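 active means inhibition above the mean of compounds falling within the control limits plus 3 SD of them, cut at about 14% in these data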;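 further: 0% = plate median of compound wells and 100% = 10 µM Aha-Tn7 peptide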
Target sequence (P02675 whole entry, looked up): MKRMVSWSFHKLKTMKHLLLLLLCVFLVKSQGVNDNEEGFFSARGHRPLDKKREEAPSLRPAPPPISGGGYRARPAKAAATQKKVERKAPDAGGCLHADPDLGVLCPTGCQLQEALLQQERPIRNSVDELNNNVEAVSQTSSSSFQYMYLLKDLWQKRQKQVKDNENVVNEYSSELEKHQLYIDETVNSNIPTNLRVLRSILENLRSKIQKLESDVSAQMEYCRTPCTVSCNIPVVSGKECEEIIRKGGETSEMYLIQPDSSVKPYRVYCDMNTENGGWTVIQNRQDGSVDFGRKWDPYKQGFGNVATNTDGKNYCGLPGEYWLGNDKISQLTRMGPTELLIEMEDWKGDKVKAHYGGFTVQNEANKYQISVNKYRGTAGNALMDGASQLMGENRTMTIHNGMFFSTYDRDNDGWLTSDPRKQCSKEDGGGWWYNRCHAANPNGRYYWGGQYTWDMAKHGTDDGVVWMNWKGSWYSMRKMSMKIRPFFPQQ
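Also added: labelled Tn7 tracer, 0.1 µM; Assay system: human fibrin DD(E) protein; Amount: 2 µM fibrin DD(E); Schedule: 10 min compound pre-incubation, 3 h probe incubation at room temperature; Repeats: one replicate per compound; Read-out basis: percent inhibition; Measured by: fluorescence polarization of the labelled Tn7 tracer.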
CRFR2-BP ag: agonists of human CRF-binding protein/CRF-R2 receptor complex | HEK293 CRF-R2/CRF-BP, calcium dye fluorescence (FLIPR); percent of saturating CRF peptide response | activation, % at 13.2 µM | 350,000 compounds, 0.46% hits | AID 588473;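 active means activation of at least 50%, plus an integration ratio under a set limit after plate pattern correction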;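 further: plate controls were neutral control wells without compound for no effect and CRF at EC100 for full effect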
DDE Tn6 FP inh: DD(E)-Tn6 binding inhibition, primary FP screen | Fibrin DD(E) TRITC-Tn6 fluorescence polarization displacement | inhibition, % at 8.3 µM | AID 720509 | P02675 | 370,000 compounds, 0.21% hits;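 active means inhibition above a per-campaign cutoff: mean of compounds within control limits plus 3 SD, cut at about 15% in these data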;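 further: 0% = median of all compound wells on the plate and 100% = blocking peptide control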
CRFR2-BP antag: blocks CRF-induced signaling of the CRF-BP/CRF-R2 complex | HEK293 CRF-R2/CRF-BP, CRF-induced calcium fluorescence | inhibition, % at 11.8 µM | 350,000 compounds, 0.59% hits | AID 588475;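 active means inhibition of the ligand-induced calcium signal above about 50% at the single tested concentration, limit read from the data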
An asterisk follows results filed as active; / = no result given. Compounds with a hit are over-represented: about 1.3% of the library has one in this group of screens.

SMILES	DDE Tn7 FP inh	CRFR2-BP ag	DDE Tn6 FP inh	CRFR2-BP antag
CC(Oc1ccc(Cl)cc1)C(=O)Nc1ccccc1N1CCOCC1 (stereo not given)	0	53*	6	-48
Cc1ccc(NC(=O)Nc2ccc3c(c2)[C@]2(CC(=O)N(CC(C)C)C2c2ccccc2)C(=O)N3C)cc1Cl (stereo not given in full)	-8	/	-13	/
CCN(CC)c1ccc(/C=C(\C#N)c2ccccn2)cc1	/	15	/	-55
C=Cn1cc[n+](CC(=O)c2ccc(Br)cc2)c1	4	-1	1	10
CCOC(=O)CC1C(=O)NCCN1c1nc2ccc(C)cn2c(=O)c1/C=C1\SC(=S)N(CC(C)C)C1=O (stereo not given)	/	189*	/	-134
CCN(CC)S(=O)(=O)c1cc(OC)c(C)cc1C	-7	-2	8	69*
CCN(CC)C(=O)[C@H]1CC(CC(=O)NC/C=C(\C)CCC=C(C)C)C(=O)N2CCc3c([nH]c4ccc(OC)cc34)[C@]12C (stereo not given in full)	-2	-7	-5	78*
CN(NC(=O)Nc1ccccc1)c1cnn(C)c(=O)c1Cl	-1	3	-5	120*
COc1ccc(-c2csc(NC(=O)CN3C(=O)C4CC=CCC4C3=O)n2)cc1OC (stereo not given)	0	2	-12	57*
CC(NC(=O)C1CCCN1S(=O)(=O)c1cccc2nsnc12)c1ccccc1 (stereo not given)	/	-3	/	76*
CCN(C[C@H]1N[C@@](Cc2ccccc2)(C(=O)OC)[C@H]2C(=O)N(Cc3ccccc3)C(=O)[C@@H]12)C(=O)C1CCCCC1	-9	110*	4	-119
CCN1CCSc2ccc(C(=O)NCc3ccccc3F)cc21	-8	280*	-1	-317
c1ccc(-n2c(-c3ccncc3)nnc2-c2ccco2)cc1	-6	0	-3	56*
Cc1ccc(NC(=O)CN2CCN(c3nc(-c4ccccc4)cs3)CC2)cc1C	-6	/	-6	/
CCCN1C2CCCC1CC(NC(=O)c1ccc(C(C)(C)C)cc1)C2 (stereo not given)	-5	-2	-3	2
CCN(CC)CCN(C(=O)c1ccc2ccccc2c1)c1nc2ccc(F)cc2s1	-4	5	-1	-16
CCCCNC(=O)C[C@H]1C[C@@]2(C(=O)OC)C(=C[C@H](C3CCCC3)O[C@@H]2C)N(CCC2=CCCCC2)C1=O	1	/	9	/
COc1ccc(NC(=O)/C(C#N)=C\c2ccc(N3CCOCC3)o2)cc1	-57	223*	-11	-279
CN(C)c1ccc(C=C2C(=O)OC(C)(C)OC2=O)cc1	-1	1	-5	52*
O=C(Cc1c(O)c2ccccc2[nH]c1=O)OC1CCCCC1	2	-2	6	67*
Cc1nc(Cl)c(C#N)cc1-c1ccccc1	7	-3	-5	6
O=C(NCCN1C(=O)C2C3C=CC(C3)C2C1=O)c1cc(Cl)cc(Cl)c1 (stereo not given)	4	/	-1	/
NC(=O)c1ncn([C@@H]2O[C@H](C(=O)N[C@H](Cc3c[nH]c4ccccc34)C(=O)N3CCN(C(=O)N4CCCCC4)CC3)[C@@H](O)[C@H]2O)n1	-1	/	-5	/
COc1cccc(CN2CCN(c3cccc(C(F)(F)F)c3)CC2)c1OC	1	1	4	54*
COc1cccc(OCC(=O)Nc2ccncc2)c1	-2	0	-1	0
SMILES	DDE Tn7 FP inh	CRFR2-BP ag	DDE Tn6 FP inh	CRFR2-BP antag
COc1ccc(S(=O)(=O)N2CCCc3nc(-c4ccc(Br)cc4)ccc32)cc1	-2	/	-1	/
CCCCCCc1cc2cc(/C(N)=N/NC(=O)c3ccncc3)c(=O)oc2cc1O	-1	102*	8	-48
O=C(COc1ccc([N+](=O)[O-])cc1)NNC(=O)Nc1ccc([N+](=O)[O-])cc1	9	10	1	1
CCO[C@@H]1OC(C(N)=O)=C[C@H](C(C)(C)C)[C@H]1CCCO	4	1	3	109*
O=C(COC(=O)c1ccc(Cl)nc1)Nc1cc(S(=O)(=O)N2CCOCC2)ccc1Cl	0	3	-3	-16
CC(=O)c1cc(-c2ccc3[nH]ccc3c2)c(=O)n2c1CCC2	-9	/	3	/
Cc1cccc(-n2c(C)cc(C=C3C(=O)c4ccccc4C3=O)c2C)c1	-4	51*	-1	-13
CCCCC1(C)OC(=O)C(=Cc2ccc(-c3ccc(Cl)c(C(=O)O)c3)o2)C(=O)O1 (stereo not given)	4	4	-5	61*
CN1CCCN(C(=O)CN2C(=O)CC(C)(C)S(=O)(=O)c3ccccc32)CC1	1	/	-6	/
CC(C)N=C(NC#N)SCc1ccccc1F	-4	-1	-4	6
O=C(C/C=N\OCc1ccc([N+](=O)[O-])cc1)Nc1ccc(Br)cc1	5	-5	1	84*
CS(=O)(=O)Oc1ccc(Br)c2cccnc12	2	-2	0	62*
COc1ccc(C[N+]2=C(N)N[C@@]3(C=C(C)Cn4c(=O)n(-c5ccccc5)c(=O)n43)C2)c(OC)c1	2	/	-9	/
O=C(O)C1Nc2c(Cl)cc(Cl)c(Cl)c2C2C=CCC12 (stereo not given)	2	2	2	6
O=C(COC(=O)c1ccccc1C(=O)c1ccc(Cl)c([N+](=O)[O-])c1)NC1CC1	-1	-6	-1	52*
CCOC(=O)NCc1ccc2c(c1)cc(C)n2C	-4	1	10	-10
CN(C(=O)c1ccccc1OCC(=O)Nc1ccc(Br)cc1)c1ccccc1	5	/	10	/
CC(Oc1cccc(Cl)c1)C(=O)Nc1ccccc1N1CCCC1 (stereo not given)	-2	-1	-1	-7
COC(=O)CSC1=NS(=O)(=O)c2ccccc21	/	-10	/	92*
O=C(CCc1ccccc1)Nc1c(F)cccc1F	1	-2	4	52*
CC(=O)Nc1ccc2nc3ccccc3nc2c1	5	11	-11	84*
O=C(CSc1nnc(-c2cccs2)o1)Nc1cc(Cl)cc(Cl)c1	-5	/	-1	/
CC(=O)N1CCOc2cc(S(=O)(=O)N3CCN(c4ccccc4)CC3)c(Cl)cc21	-6	16	5	54*
